From PubChem BioAssay
A selection: hits, their analogues and other compounds. The true share with any hit is near 2.4%.
Scp1 inh – Scp-1 phosphatase inhibitors, primary screen, biochemical, colorimetric, uHTS | Carboxy-terminal domain RNA polymerase II polypeptide A small phosphatase 1 (Homo … | Recombinant Scp1, phosphopeptide, malachite green phosphate absorbance | inhibition, % at 20 µM | actives 0.88% (n = 340,000) | AID 493091, 2011;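 active means inhibition above about 50% at 20 µM, limit read from the data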
Target sequence (Q9GZU7 76-261 limits assumed): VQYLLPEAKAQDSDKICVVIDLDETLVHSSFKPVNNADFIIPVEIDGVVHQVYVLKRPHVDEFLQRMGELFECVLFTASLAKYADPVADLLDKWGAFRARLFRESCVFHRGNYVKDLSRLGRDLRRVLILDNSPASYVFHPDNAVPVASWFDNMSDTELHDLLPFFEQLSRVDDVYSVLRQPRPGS
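Material: truncated SCP-1 phosphatase (76-261aa) / Buffer or medium: 50 mM Tris acetate pH 5.5, 0.005% Tween-20, 10 mM MgCl2 / Compound dosing: one concentration, 20 µM, with 1.0% DMSO / Incubation: 45 min room-temperature reaction, 5 min colour, 30 min stabiliser / Detection: colorimetric free-phosphate detection, absorbance 630 nm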
DNMT1 block – human DNMT1 methyltransferase inhibitors, primary screen, biochemical, molecular beacon, fluorescence, HinP1I cleavage, uHTS; inhibition (reported as % activation of signal), % at 10 µM; AID 588458, 2011; DNA (cytosine-5)-methyltransferase 1 (Homo sapiens), P26358; actives 0.83% (n = 360,000); in the data active means inhibition above about 50%
LMPTP inh – LMPTP phosphatase inhibitors, primary screen, biochemical, fluorescence intensity, uHTS | Low molecular weight phosphotyrosine protein phosphatase (Homo sapiens), P24666 | recombinant LMPTP-A, OMFP fluorogenic substrate | inhibition, % at 20 µM | actives 0.22% (n = 360,000) | AID 651560, 2012;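 active means compounds that cut the enzyme signal by at least half of the control window in the single-dose screen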
Target sequence (P24666 whole entry, looked up): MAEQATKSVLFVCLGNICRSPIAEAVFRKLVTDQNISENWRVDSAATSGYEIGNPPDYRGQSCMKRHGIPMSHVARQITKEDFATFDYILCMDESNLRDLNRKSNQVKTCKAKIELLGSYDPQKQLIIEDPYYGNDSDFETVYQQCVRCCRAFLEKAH
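Assay system: LMPTP-A phosphatase enzyme | Input: 0.625 nM enzyme | Also added: Fluorogenic phosphatase substrate OMFP at 400 µM final | Compound dosing: One test concentration per compound, 20 µM, with 3% DMSO overall | Schedule: 50 min enzyme reaction at room temperature, protected from light | Signal: Fluorescence intensity | Benchmarks: no-enzyme and uninhibited controls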
NadD inh – inhibitors of S. aureus NadD, primary screen, biochemical, colorimetric, uHTS | inhibition, % at 20 µM | Nicotinate-nucleotide adenylyltransferase NadD (Staphylococcus aureus N315) | AID 602399, 2012 | purified NadD enzyme, colorimetric absorbance read-out | actives 0.78% (n = 360,000); in the data active means inhibition above about 26%
STEP block – STEP phosphatase inhibitors, primary screen, biochemical, fluorescence intensity, uHTS; recombinant STEP, OMFP fluorogenic substrate; inhibition, % at 20 µM; actives 0.25% (n = 360,000);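 active means inhibition at 20 µM, scaled per plate between control wells, above about 37%, limit read from the data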
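Also added – OMFP at 25 µM · Test system – STEP tyrosine phosphatase · Technique – FITC-channel fluorescence of OMFP product · Schedule – 20 min at room temperature, dark · Evaluation – control-normalized % inhibition with plate pattern correction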
SUMO1-SIM PPI – modulators of SUMO1 protein-protein interactions, primary screen, biochemical, uHTS | Small ubiquitin-related modifier 1 (Homo sapiens), P63165 | SUMO1 binding to a labelled peptide, TR-FRET, 1 h | inhibition, % at 20 µM | actives 0.33% (n = 360,000); in the data active means inhibition above about 37%
Target sequence (P63165 whole entry, looked up): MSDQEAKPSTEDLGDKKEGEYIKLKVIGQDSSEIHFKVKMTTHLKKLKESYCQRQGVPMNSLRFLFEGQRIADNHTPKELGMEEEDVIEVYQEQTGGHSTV
Each line names hits and unclear results; the compound was inactive in the other large screens.

CCN(CC)c1ccc(NC(=O)Cn2ncc3c(C)n(Cc4ccccc4F)c(C)c3c2=O)c(C)c1	DNMT1 block 60
O=C(CCN1C(=O)/C(=C\c2cccs2)SC1=S)Nc1nccs1	none
COc1cc2c(cc1OC)C1(Nc3c-2c(-c2ccccc2)nn3-c2ccccc2)C(=O)Nc2ccccc21 (centres undefined)	NadD inh 40
CCc1nnc(NC(=O)CSc2sc3c(O)cc(=O)[nH]c3c2C#N)s1	Scp1 inh 95, DNMT1 block 83, SUMO1-SIM PPI 40
Cc1noc(C)c1S(=O)(=O)Nc1ccc2c(c1)C(=O)N([C@H](C)CO)C[C@H](C)[C@@H](CN(C)C(=O)Nc1ccccc1)O2	Scp1 inh 79
CCOc1ccccc1CNC(=O)C1CCCN(c2nnc(C)c3c(C)n(-c4ccccc4)nc23)C1 (centres undefined)	SUMO1-SIM PPI 47
N#CC1(NC(=O)COc2cc(F)ccc2[N+](=O)[O-])CCCCC1	none
O=C(N=Nc1c(O)[nH]c2ccccc12)c1cc(-c2cccs2)[nH]n1	SUMO1-SIM PPI 60
COC(=O)C1C2C=CC(C3CC23)C1C(=O)OCC(=O)c1ccccc1 (centres undefined)	SUMO1-SIM PPI 45
CCCCCCC(=O)N1CCN(c2cc3c(cc2F)c(=O)c(C(=O)O)cn3CC)CC1	none
CC(=O)c1c(C)nc(-c2ccc(Cl)cc2)nc1NC(=O)C(C)C	none
COc1ccc(CCNc2nc(-c3ccc(NC(C)=O)cc3)cs2)cc1OC	none
Brc1ccc2c(c1)-c1ccccc1C1=NCCN12	DNMT1 block 53 (no result: Scp1 inh)
CN(C)c1ccc(/C=C(/NC(=O)c2ccccc2)C(=O)N/N=C/c2ccc([N+](=O)[O-])c(O)c2)cc1	NadD inh 41
CCSc1nc(O)cc(=O)[nH]1	none
O=c1cc(-c2cc3ccccc3o2)c2cc(O)ccc2o1	LMPTP inh 58
NC1=NC[C@H](Cc2ccccc2)N1CCCCC1CCCCC1	none
CN(C)c1ccc(C(=O)N/N=C/c2cc(Br)cc(Br)c2O)cc1	NadD inh 32
CC(N=C1NS(=O)(=O)c2ccccc21)C(=O)N1CCc2ccccc2C1 (centres undefined)	none
COc1ccccc1Nc1nc(-c2sc(NC(=O)C(C)(C)C)nc2C)cs1	none
CC(=O)c1ccc(NC(=O)CN2CCN(c3ccccc3)CC2)cc1	none
CC(=O)NC1(C(F)(F)F)NC(=O)N(CCc2ccccc2)C1=O (centres undefined)	SUMO1-SIM PPI 44
Cc1cc(N2CCOCC2)ccc1/C=C1\NC(=O)N(CC(=O)Nc2ccccc2C)C1=O	none
O=C1NN(c2ccccc2)C(=O)/C1=C\c1cccn1-c1ccc(Cl)c([N+](=O)[O-])c1	NadD inh 42
COc1ccc2noc3c2c1C(=O)c1ccccc1-3	DNMT1 block 187
COc1cc(OC)cc(C(=O)Nc2ccc(N3CCN(C(=O)c4cccs4)CC3)cc2)c1	SUMO1-SIM PPI 42
CC[n+]1ccc2cc(OC)c(OC)cc2c1Cc1ccc(OC)c(OC)c1	Scp1 inh 96
O=C1c2ccccc2C(=O)N1CCCCN(C(=O)c1cc2ccccc2oc1=O)c1ccc(Cl)cc1	none
Cc1ccc(NC2CC(=O)N(c3cccc([N+](=O)[O-])c3)C2=O)cc1 (centres undefined)	none
COc1ccc(Cl)cc1/C=N/NC(=O)c1c(-c2ccccc2)noc1C	SUMO1-SIM PPI 53
CC(=O)Nc1cccc(-c2csc(C(C)(NC(C)=O)c3ccccc3)n2)c1 (centres undefined)	none (no result: Scp1 inh)
CCn1cc(C(C)NC(=O)Nc2ccccc2C(=O)OC)c(C)n1 (centres undefined)	none
C=CCn1c(SCC(=O)c2[nH]c(C)c(C(=O)OCC)c2C)nc2scc(-c3ccc(OC)cc3)c2c1=O	none
N#C/C(C(=O)NCCc1ccccc1)=C1/N=C(NC(=O)c2cccs2)c2ccccc21	SUMO1-SIM PPI 48
N#C/C(=C\c1ccc([N+](=O)[O-])o1)C(=O)Nc1ccc(F)cc1	Scp1 inh 57
C[C@@H]1CN([C@H](C)CO)C(=O)c2cc(NC(=O)Nc3ccc(C(F)(F)F)cc3)ccc2O[C@H]1CN(C)Cc1ccc(Cl)c(Cl)c1	NadD inh 33
CN(C)/C=C1\C=C2C(=O)c3ccccc3N2C1=O	DNMT1 block active
CCC(C)NC(=O)CSc1nc2cc3c(cc2c(=O)n1Cc1ccco1)OCO3 (centres undefined)	SUMO1-SIM PPI 42
Nc1nc2c(nc(SCc3ccccc3Br)n2C2OC(CO)C(O)C2O)c(=O)[nH]1 (centres undefined)	none
Cc1sc2nc(SCC(=O)NCc3ccco3)n(C)c(=O)c2c1C	none
COC(=O)C1C2C=CC(C3CC23)C1C(=O)OCC(=O)c1ccc(OC)cc1 (centres undefined)	none
CC(C)(C)c1ccc2c(c1)OC(C(=O)N/N=C\c1ccncc1)CO2 (centres undefined)	none
CC(=O)N=Nc1[nH]c(N)c2ccccc12	none
O=C(CCN1C(=O)/C(=C/C=C/c2ccccc2)SC1=S)Nc1nccs1	NadD inh 41
Cc1ccc(CN2CC(C(=O)Nc3nc(C)cs3)CC2=O)cc1 (centres undefined)	none (no result: Scp1 inh)
CCOc1ccc(NC(=S)NS(=O)(=O)c2cc(Br)ccc2OCC)cc1	none
Cc1ccc2c(c1)C1CN(C)CCC1N2C(=S)NC(=O)c1ccc(Br)cc1 (centres undefined)	none
COc1cccc(N2CCN(C(=O)c3ccc(CSc4nc5ccncc5[nH]4)cc3)CC2)c1	LMPTP inh 52
CCn1cc(C(=O)O)c(=O)c2cc(F)c(N3CCN(C(=S)Nc4ccccc4OC)CC3)cc21	none
Cc1cc(-c2ccccc2)nc(Nc2nc3c(C)cccc3c(=O)[nH]2)n1	SUMO1-SIM PPI 53
COc1ccc(CCNC(=O)c2ccc(OC)c(OC)c2)cc1OC	none
O=c1[nH][nH]c(=S)n1C1CCCCC1	Scp1 inh 72 (no result: DNMT1 block, LMPTP inh, NadD inh, STEP block, SUMO1-SIM PPI)
COc1ccc2c(c1)c[n+](C)c1c3cc(OC)c(OC)cc3ccc21	none (no result: Scp1 inh, DNMT1 block, STEP block)
CCCCn1cnc2c(SCc3ccccc3F)nc(N)nc21	none
COc1cc(C2Nc3cccc4cccc(c34)N2)ccc1O	NadD inh 59
NC(=O)c1cc[n+](CC2=C(C(=O)O)N3C(=O)[C@@H](NC(=O)C(c4ccccc4)S(=O)(=O)[O-])[C@H]3SC2)cc1 (some centres undefined)	Scp1 inh 85, DNMT1 block 98, STEP block 97, SUMO1-SIM PPI 82
